Assay [1] is described as follows: HUVEC growth inhibition – cell-based, human, primary screen (AID 575;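 active means viability at or below 30% in both replicate assays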;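 further: 100% = median of untreated cell wells with 0.1% DMSO on each plate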). To be noted: HUVEC proliferation, CellTiter-Glo luminescence, 72 h; at 10 µM; stronger effect = lower value. The essentials: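 Timing: 72 h treatment at 37 °C; material: HUVEC primary cells; technique: CellTiter-Glo luminescence measuring cellular ATP; controls: vehicle and MePR control wells; measure: percent of median DMSO-control luminescence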

The nature of assay [2]: growth inhibitors of H69AR lung tumor, primary screen, human, duplicate replicates (AID 580).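 Further: 100% = mean luminescence of untreated wells and 0% = no signal.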 To be noted: H69AR lung tumor cells viability, ATP luminescence, 72 h; at 10 µM; stronger effect = lower value.
Assay [3] can be described thus: reversal of MRP1-mediated doxorubicin resistance, pilot screen, H69AR cells, doxorubicin co-treatment (AID 601;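 active means viability loss from added drug above about 55%, and viability with drug at most 40%, in both replicates, limit read from the data, passing the limit was not always enough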). To be noted: CellTiter-Glo, 72 h, at 10 µM; for differential viability (reversal): stronger effect = higher value.
The nature of assay [4]: 384-well plate pilot, post-Golgi transport modulator project, inhibition of yeast transport mutant growth (AID 636; in the data active means inhibition above about 31%). To be noted: absorbance 615 nm, about 18 h, stronger effect = higher value.
Assay [5] in a line: growth suppression of yeast trafficking mutant, preliminary HTS, modulators of trafficking downstream of Golgi apparatus project, 1536-format plate, OD 615 nm (AID 637; in the data active means inhibition above about 30%). The following applies: yeast transport mutant growth, absorbance 615 nm, 18 h; stronger effect = higher value.
The mark [6] stands for this setting: H69AR cells + 2 uM doxorubicin, measured here: viability with 2 uM doxorubicin, stronger effect = lower value.
Setting [7] is: H69AR cells, compound alone cytotoxicity.

Here are results for 19 molecules from PubChem BioAssay.

What is called viability is a read-out of living cells in per cent, often relative to untreated cells. By inhibition is commonly meant the relative decrease from the control value, in per cent.

Activity calls are given as the source filed them.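 How the source made its calls, unless noted: active means viability at or under a set limit in both replicates, limit being median viability minus 3 SD (cut at about 48% in these data, passing the limit was not always enough); inconclusive means at or under the limit in just one replicate; inactive means at or above the limit in both replicates.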

On to `CN(C)S(=O)(=O)c1cccc(C(=O)Nc2cccnc2)c1`, for which the viability is 83.9% (inactive) in assay [1], 89.5% (inactive) in assay [2], 82% in assay [3] (setting [6]) and 89.5% in assay [3] (setting [7]). The differential viability (reversal) in assay [3] (H69AR cells + 2 uM doxorubicin) is 7.48% (inactive). Further, the inhibition is -4.93% (inactive) in assay [4] and 1.43% (inactive) in assay [5].

`COC(=O)c1cccc(NC(=O)CSc2nnc(COc3ccccc3)n2C)c1`: the viability in assay [1] was 102% (inactive); in assay [2], 101% (inactive); in assay [3] (setting [6]), 87%; in assay [3] (setting [7]), 101%. In addition, the differential viability (reversal) in assay [3] (H69AR cells + 2 uM doxorubicin) is 13.7% (inactive). Moreover, the inhibition in assay [4] is -4.27% (inactive); in assay [5] it was 2.22% (inactive).

On to `Cc1ccccc1NC(=O)C1CCC(C)(C(=O)O)C1(C)C` (stereo not drawn), for which the viability in assay [1] is 92.7% (inactive); in assay [2], 99.8% (inactive); in assay [3] (setting [6]) it was 98.8%; in assay [3] (setting [7]) it was 99.8%. Also, in assay [3] (H69AR cells + 2 uM doxorubicin), the differential viability (reversal) is 0.94% (inactive). In addition, the inhibition in assay [4] is -0.78% (inactive); in assay [5], -7.3% (inactive).

For `COc1ccc2oc(C)c(C(=O)Cn3ccnc3)c2c1`, the viability in assay [1] is 92.8% (inactive); in assay [2], 87.8% (inactive); in assay [3] (setting [6]), 90.1%; in assay [3] (setting [7]), 87.8%. Moreover, the differential viability (reversal) in assay [3] (H69AR cells + 2 uM doxorubicin) was -2.3% (inactive). Also, the results for the inhibition in assay [4] and in assay [5] were 1.69% (inactive) and 24.8% (inactive), respectively.

Regarding `Cc1cccc(-n2ncc3c(NCc4ccccn4)ncnc32)c1`, the viability in assay [1] is 97.5% (inactive); in assay [2] it was 89.6% (inactive); in assay [3] (setting [6]), 87.8%; in assay [3] (setting [7]), 89.6%. The differential viability (reversal) in assay [3] (H69AR cells + 2 uM doxorubicin) is 1.75% (inactive). The inhibition in assay [4] was -1.17% (inactive); in assay [5] it was -4.6% (inactive).

Turning to `O=C(NC(NC1CCS(=O)(=O)C1)C(=O)c1cccs1)c1ccccc1` (stereo not drawn), the viability is 106% (inactive) in assay [1], 106% (inactive) in assay [2], 98.2% in assay [3] (setting [6]) and 106% in assay [3] (setting [7]). In assay [3] (H69AR cells + 2 uM doxorubicin), the differential viability (reversal) is 7.72% (inactive). Also, the values for the inhibition in assay [4] and in assay [5] were -1.17% (inactive) and -3.33% (inactive), respectively.

As to `N#Cc1nc(COc2ccccc2)oc1NCCN1CCOCC1`, the viability in assay [1] is 108% (inactive); in assay [2] it was 107% (inactive); in assay [3] (setting [6]) it was 95%; in assay [3] (setting [7]), 107%. Further, the differential viability (reversal) in assay [3] (H69AR cells + 2 uM doxorubicin) was 11.7% (inactive). The figures for the inhibition in assay [4] and in assay [5] were -4.68% (inactive) and 10.5% (inactive), respectively.

Turning to `O=C1NC(c2ccccc2)(C(F)(F)F)SC2=NCCCN12` (stereo not drawn), the viability in assay [1] was 102% (inactive); in assay [2] it was 97.2% (inactive); in assay [3] (setting [6]) it was 89.6%; in assay [3] (setting [7]), 97.2%. Besides, in assay [3] (H69AR cells + 2 uM doxorubicin), the differential viability (reversal) was 7.68% (inactive). The results for the inhibition in assay [4] and in assay [5] were 3.82% (inactive) and -6.98% (inactive), respectively.

Consider `CCCCn1c(NC(=O)CC)c(C#N)c2nc3ccccc3nc21`, for which the viability in assay [1] is 77.4% (inactive); in assay [2], 81.9% (inactive); in assay [3] (setting [6]) it was 79.8%; in assay [3] (setting [7]), 81.9%. Also, the differential viability (reversal) in assay [3] (H69AR cells + 2 uM doxorubicin) was 2.13% (inactive). For the same molecule, the inhibition in assay [4] was -6.67% (inactive); in assay [5] it was -2.38% (inactive).

Turning to `CCOC(=O)c1c(C)oc2ccc(O)c(CN(C)C)c12`, the viability was 77.4% (inactive) in assay [1], 87.3% (inactive) in assay [2], 83.7% in assay [3] (setting [6]) and 87.3% in assay [3] (setting [7]). Besides, the differential viability (reversal) in assay [3] (H69AR cells + 2 uM doxorubicin) was 3.6% (inactive). The inhibition in assay [4] is -6.1% (inactive); in assay [5], 2.22% (inactive).

With `O=C(Nc1ccc2c(c1)OCO2)OCc1ccccc1`, the viability in assay [1] is 78.9% (inactive); in assay [2] it was 106% (inactive); in assay [3] (setting [6]), 94.5%; in assay [3] (setting [7]) it was 106%. In addition, in assay [3] (H69AR cells + 2 uM doxorubicin), the differential viability (reversal) is 11.4% (inactive). Further, the inhibition was -4.4% (inactive) in assay [4] and 2.22% (inactive) in assay [5].

For `Oc1cccc2ccc(Nc3ccccn3)nc12`, the viability in assay [1] was 2.4% (active); in assay [2], 1.99% (active); in assay [3] (setting [6]) it was 1.5%; in assay [3] (setting [7]), 1.99%. The differential viability (reversal) in assay [3] (H69AR cells + 2 uM doxorubicin) is 0.495% (inactive). The inhibition is -4.16% (inactive) in assay [4] and 2.22% (inactive) in assay [5].

Consider `CC(OC(=O)c1cccc(NS(C)(=O)=O)c1)C(=O)Nc1ccc(N2CCOCC2)cc1` (stereo not drawn), for which the viability is 98.9% (inactive) in assay [1], 96% (inactive) in assay [2], 86.1% in assay [3] (setting [6]) and 96% in assay [3] (setting [7]). Also, the differential viability (reversal) in assay [3] (H69AR cells + 2 uM doxorubicin) is 9.84% (inactive). Besides, the inhibition in assay [4] is 0.78% (inactive); in assay [5] it was -2.54% (inactive).

Turning to `O=C(Cc1ccccc1)Nc1nnc(-c2cccs2)s1`, the viability was 96.8% (inactive) in assay [1], 61.1% (inactive) in assay [2], 67.1% in assay [3] (setting [6]) and 61.1% in assay [3] (setting [7]). Further, the differential viability (reversal) in assay [3] (H69AR cells + 2 uM doxorubicin) is -6.04% (inactive). In addition, the inhibition in assay [4] is -2.99% (inactive); in assay [5] it was 3.02% (inactive).

With `CCSC1=C(C#N)C(c2cccc(OC)c2)CC(=O)N1` (stereo not drawn), the viability in assay [1] is 85.5% (inactive); in assay [2], 101% (inactive); in assay [3] (setting [6]), 92.6%; in assay [3] (setting [7]) it was 101%. Besides, in assay [3] (H69AR cells + 2 uM doxorubicin), the differential viability (reversal) is 8.71% (inactive). The inhibition is 0.53% (inactive) in assay [4] and -1.9% (inactive) in assay [5].

As to `CCOc1ccccc1C(=O)NCCCn1ccnc1`, the viability in assay [1] is 95.3% (inactive); in assay [2], 91.9% (inactive); in assay [3] (setting [6]), 87.5%; in assay [3] (setting [7]), 91.9%. For the same molecule, the differential viability (reversal) in assay [3] (H69AR cells + 2 uM doxorubicin) was 4.38% (inactive). In addition, the inhibition in assay [4] is -4.42% (inactive); in assay [5], 2.7% (inactive).

Turning to `O=C(Cc1ccc(S(=O)(=O)N2CCCC2)s1)Nc1nc2c(s1)CCCC2`, the viability in assay [1] is 66.3% (inactive); in assay [2], 95.7% (inactive); in assay [3] (setting [6]) it was 94.7%; in assay [3] (setting [7]) it was 95.7%. Besides, in assay [3] (H69AR cells + 2 uM doxorubicin), the differential viability (reversal) is 1% (inactive). Besides, the inhibition in assay [4] is -1.17% (inactive); in assay [5], -6.83% (inactive).

Regarding `CCCC1CCC(C(=O)Nn2c(C)nc3ccccc3c2=O)CC1` (stereo not drawn), the viability is 104% (inactive) in assay [1], 98.2% (inactive) in assay [2], 83.3% in assay [3] (setting [6]) and 98.2% in assay [3] (setting [7]). In assay [3] (H69AR cells + 2 uM doxorubicin), the differential viability (reversal) is 14.9% (inactive). In addition, the inhibition in assay [4] was -3.16% (inactive); in assay [5] it was 0.95% (inactive).

For `COC(=O)c1sccc1NC(=O)c1ccncc1`, the viability was 115% (inactive) in assay [1], 86.4% (inactive) in assay [2], 77.5% in assay [3] (setting [6]) and 86.4% in assay [3] (setting [7]). The differential viability (reversal) in assay [3] (H69AR cells + 2 uM doxorubicin) is 8.91% (inactive). The inhibition in assay [4] was -3.95% (inactive); in assay [5] it was 5.56% (inactive).
